From ChEMBL document CHEMBL6092224, “The Discovery and Preclinical Profile of ALG-000184, a Prodrug of the Potent Hepatitis B Virus Capsid Assembly Modulator ALG-001075” (J Med Chem, 2024)

Assays:
[1] = Metabolic stability in dog plasma assessed as half life; format: ADME, cell-free, Canis lupus familiaris
Cytochrome P450 2B6 = target: T1, Cytochrome P450 2B6 (Homo sapiens, UniProt P20813); assay: Inhibition of CYP2B6 in human liver microsomes in presence of NADPH; format: ADME, Microsome
T1 sequence (P20813 whole entry): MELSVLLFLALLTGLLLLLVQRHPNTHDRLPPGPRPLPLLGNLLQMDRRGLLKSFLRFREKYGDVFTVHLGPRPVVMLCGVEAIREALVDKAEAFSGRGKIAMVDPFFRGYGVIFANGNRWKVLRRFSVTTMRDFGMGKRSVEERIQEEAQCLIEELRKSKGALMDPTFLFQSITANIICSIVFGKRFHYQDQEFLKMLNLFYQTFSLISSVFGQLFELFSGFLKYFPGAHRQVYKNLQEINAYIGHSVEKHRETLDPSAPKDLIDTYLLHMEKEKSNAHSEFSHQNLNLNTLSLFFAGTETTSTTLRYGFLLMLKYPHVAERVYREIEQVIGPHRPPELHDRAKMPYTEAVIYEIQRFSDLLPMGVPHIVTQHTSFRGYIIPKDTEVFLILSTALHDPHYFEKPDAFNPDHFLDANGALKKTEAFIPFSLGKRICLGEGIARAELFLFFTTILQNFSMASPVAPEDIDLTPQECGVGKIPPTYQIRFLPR
Summary of the method: (§1)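 Pooled human liver microsomes with CYP isoform-specific probe substrates, in 100 mM potassium phosphate pH 7.4, 3 mM MgCl2 and 1 mM NADPH, at 37 °C. Final test ranges were 0.069–50 μM or 0.03–100 μM; IC50 was determined.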

Cytochrome P450 2C9 = Cytochrome P450 2C9 (Homo sapiens, UniProt P11712); assay: Inhibition of CYP2C9 in human liver microsomes in presence of NADPH; format: ADME, Microsome; summary of the method: as §1
[2] = Mutagenicity in Salmonella typhimurium TA97a by Ames test; format: toxicity; conditions: salmonella enterica subsp. enterica serovar typhimurium
UGT1A1 = UGT1A1 (Homo sapiens, UniProt P22309); assay: Inhibition of recombinant human UGT1A1 at 10 uM in presence of UDPGA relative to control
Summary of the method: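 Recombinant human UGT1A1 at 0.05 mg/mL with 5 mM UDPGA cofactor, 10 min incubation; test compound at single 10 μM concentration.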

[3] = Mutagenicity in Salmonella typhimurium TA98 by Ames test; format: toxicity; conditions: salmonella enterica subsp. enterica serovar typhimurium
[4] = Metabolic stability in dog liver microsomes assessed as half life at 1 uM incubated upto 60 mins in presence of NADPH; format: ADME, Canis lupus familiaris, Microsome
Summary of the method: (§2)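 Compound at 1 μM incubated at 37 °C with liver microsomes of each species for 0, 15, 30 and 60 min, with and without NADPH; half-life determined.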

Cytochrome P450 2C19 = Cytochrome P450 2C19 (Homo sapiens, UniProt P33261); assay: Inhibition of CYP2C19 in human liver microsomes in presence of NADPH; format: ADME, Microsome; summary of the method: as §1
Cytochrome P450 1A2 = Cytochrome P450 1A2 (Homo sapiens, UniProt P05177); assay: Inhibition of CYP1A2 in human liver microsomes in presence of NADPH; format: ADME, Microsome; summary of the method: as §1
[5] = Metabolic stability in rat plasma assessed as half life; format: ADME, cell-free
Cytochrome P450 2D6 = Cytochrome P450 2D6 (Homo sapiens, UniProt P10635); assay: Inhibition of CYP2D6 in human liver microsomes in presence of NADPH; format: ADME, Microsome; summary of the method: as §1
[6] = Metabolic stability in Cynomolgous monkey plasma assessed as half life; format: ADME, cell-free, Macaca fascicularis; conditions: cynomolgus monkey
Cytochrome P450 3A4 = Cytochrome P450 3A4 (Homo sapiens, UniProt P08684); assay: Inhibition of CYP3A4 in human liver microsomes in presence of NADPH; format: ADME, Microsome
Summary of the method: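 Pooled human liver microsomes in 100 mM potassium phosphate pH 7.4, 3 mM MgCl2, 1 mM NADPH, 37 °C, with CYP3A4-specific probe substrate; test compound over 0.069–50 μM or 0.03–100 μM final, IC50 derived.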

[7] = Mutagenicity in Salmonella typhimurium TA100 by Ames test; format: toxicity; conditions: salmonella enterica subsp. enterica serovar typhimurium
[8] = Metabolic stability in mouse liver microsomes assessed as half life at 1 uM incubated upto 60 mins in presence of NADPH; format: ADME, Microsome; summary of the method: as §2
[9] = target: Solute carrier organic anion transporter family member 1B1 (Homo sapiens, UniProt Q9Y6L6); assay: Inhibition of OATP1B1 (unknown origin) transfected in HEK293 cells; format: cell-based
Summary of the method: (§3)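 HEK-293 cells transfected with the uptake transporter; uptake of known probe substrates measured with test compound at eight concentrations (0.0229–50.0 μM or 0.0457–100 μM); inhibition at each concentration used to calculate IC50.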

[10] = Metabolic stability in human plasma assessed as half life; format: ADME, cell-free
[11] = Genotoxicity in human TK6 cells measured for 4 to 27 hrs by micronucleus test; format: toxicity, cell-based; conditions: time 4-27 hrs
[12] = Mutagenicity in Salmonella typhimurium TA1535 by Ames test; format: toxicity; conditions: salmonella enterica subsp. enterica serovar typhimurium
Cytochrome P450 2C8 = Cytochrome P450 2C8 (Homo sapiens, UniProt P10632); assay: Inhibition of CYP2C8 in human liver microsomes in presence of NADPH; format: ADME, Microsome; summary of the method: as §1
[13] = Metabolic stability in human liver microsomes assessed as half life at 1 uM incubated upto 60 mins in presence of NADPH; format: ADME, Microsome; summary of the method: as §2
[14] = Metabolic stability in mouse plasma assessed as half life; format: ADME, cell-free
[15] = target: Solute carrier organic anion transporter family member 1B3 (Homo sapiens, UniProt Q9NPD5); assay: Inhibition of OATP1B3 (unknown origin) transfected in HEK293 cells; format: cell-based; summary of the method: as §3
[16] = Mutagenicity in Salmonella […] by Ames test; format: toxicity; conditions: salmonella enterica subsp. enterica serovar typhimurium
[17] = target: Voltage-gated inwardly rectifying potassium channel KCNH2 (Homo sapiens, UniProt Q12809); assay: Inhibition of hERG expressed in mammalian cells at 10 uM by automated patch-clamp method; format: toxicity, cell-based
Summary of the method: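 Currents of hERG, Nav1.5 or Cav1.2 channels expressed in mammalian cells recorded by automated patch clamp (QPatch 48) at room temperature.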

Hepatitis B virus = assay: Antiviral activity against HBV genotype D infected in human HepG2.117 cells assessed as decrease in HBV DNA production by qPCR analysis; format: functional, organism-based
Summary of the method: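 HepG2.117 cells (integrated genotype D HBV genome, Tet-off promoter; kept in 1 μg/mL doxycycline) were seeded at 20,000 cells/well and given serial compound dilutions (2% DMSO) for 3 days at 37 °C. Lysates were taken in 0.33% NP40. Intracellular HBV DNA was quantified by qPCR and EC50/EC90 derived. For serum shift, 40% human serum was present during incubation. Mean ± SEM, n=3 (serum) or 13.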

[18] = Metabolic stability in Cynomolgous monkey liver microsomes assessed as half life at 1 uM incubated upto 60 mins in presence of NADPH; format: ADME, Macaca fascicularis, Microsome; conditions: cynomolgus monkey; summary of the method: as §2
[19] = Metabolic stability in rat liver microsomes assessed as half life at 1 uM incubated upto 60 mins in presence of NADPH; format: ADME, Microsome; summary of the method: as §2
[20] = AUC (infinity) in Beagle dog at 5 mg/kg, po by LC-MS/MS analysis; format: ADME, organism-based, Canis lupus familiaris; conditions: in vivo
Summary of the method: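 Single dose to fasted male C57BL6 mice, Sprague-Dawley rats, beagle dogs and cynomolgus monkeys, either IV at 1 mg/kg or PO as a solution at 5 mg/kg, in 80% PEG 400 in water. Plasma concentrations were measured by LC-MS/MS. PK parameters come from noncompartmental analysis using nominal doses and nominal sampling times.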

Voltage-gated inwardly rectifying potassium channel KCNH2, sequence (Q12809 whole entry): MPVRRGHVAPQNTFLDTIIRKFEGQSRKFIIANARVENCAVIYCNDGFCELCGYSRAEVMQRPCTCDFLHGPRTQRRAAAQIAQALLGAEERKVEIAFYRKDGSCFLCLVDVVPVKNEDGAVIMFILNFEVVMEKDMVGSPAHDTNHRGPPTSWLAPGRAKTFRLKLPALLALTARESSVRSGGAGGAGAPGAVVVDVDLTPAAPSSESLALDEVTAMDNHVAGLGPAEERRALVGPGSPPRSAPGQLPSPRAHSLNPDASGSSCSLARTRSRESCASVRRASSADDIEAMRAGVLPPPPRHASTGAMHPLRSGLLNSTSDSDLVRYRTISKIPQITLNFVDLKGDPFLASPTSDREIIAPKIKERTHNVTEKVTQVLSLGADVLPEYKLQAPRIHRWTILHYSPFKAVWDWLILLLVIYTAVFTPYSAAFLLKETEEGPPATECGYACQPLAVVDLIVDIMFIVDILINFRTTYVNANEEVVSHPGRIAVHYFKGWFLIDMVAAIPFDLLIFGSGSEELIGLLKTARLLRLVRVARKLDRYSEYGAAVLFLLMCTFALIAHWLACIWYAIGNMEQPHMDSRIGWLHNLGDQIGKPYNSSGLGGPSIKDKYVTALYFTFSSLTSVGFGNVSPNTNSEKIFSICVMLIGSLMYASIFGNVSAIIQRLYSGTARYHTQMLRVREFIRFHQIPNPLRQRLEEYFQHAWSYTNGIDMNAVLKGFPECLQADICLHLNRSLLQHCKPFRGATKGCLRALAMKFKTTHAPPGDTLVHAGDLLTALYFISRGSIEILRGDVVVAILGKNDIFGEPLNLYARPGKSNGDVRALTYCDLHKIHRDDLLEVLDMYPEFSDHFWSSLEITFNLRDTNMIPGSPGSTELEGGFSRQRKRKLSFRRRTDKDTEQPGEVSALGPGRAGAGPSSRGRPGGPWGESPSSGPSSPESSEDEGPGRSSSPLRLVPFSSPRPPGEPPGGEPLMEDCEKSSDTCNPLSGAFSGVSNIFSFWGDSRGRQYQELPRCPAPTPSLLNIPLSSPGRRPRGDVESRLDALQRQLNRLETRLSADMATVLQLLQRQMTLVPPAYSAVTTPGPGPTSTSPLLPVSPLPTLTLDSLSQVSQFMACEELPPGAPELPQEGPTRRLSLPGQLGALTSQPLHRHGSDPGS
Solute carrier organic anion transporter family member 1B1, sequence (Q9Y6L6 whole entry): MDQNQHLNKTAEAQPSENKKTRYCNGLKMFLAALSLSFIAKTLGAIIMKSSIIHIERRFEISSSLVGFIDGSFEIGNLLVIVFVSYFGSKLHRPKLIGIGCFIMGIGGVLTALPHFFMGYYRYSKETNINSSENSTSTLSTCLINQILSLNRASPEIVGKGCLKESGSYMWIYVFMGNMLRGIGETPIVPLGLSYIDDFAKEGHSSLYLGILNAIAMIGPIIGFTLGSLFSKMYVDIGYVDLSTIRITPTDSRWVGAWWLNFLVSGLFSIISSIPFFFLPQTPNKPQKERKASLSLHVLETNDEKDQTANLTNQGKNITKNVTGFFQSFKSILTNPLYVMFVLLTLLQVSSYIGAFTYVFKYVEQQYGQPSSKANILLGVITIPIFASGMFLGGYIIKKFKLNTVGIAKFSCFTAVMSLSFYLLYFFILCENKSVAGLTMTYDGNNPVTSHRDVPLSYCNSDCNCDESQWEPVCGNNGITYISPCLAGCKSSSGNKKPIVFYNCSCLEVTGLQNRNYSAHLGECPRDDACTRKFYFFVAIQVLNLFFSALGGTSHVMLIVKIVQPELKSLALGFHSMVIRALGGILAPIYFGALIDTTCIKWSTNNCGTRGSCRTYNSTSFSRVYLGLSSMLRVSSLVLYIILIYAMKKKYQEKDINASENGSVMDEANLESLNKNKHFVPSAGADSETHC
Solute carrier organic anion transporter family member 1B3, sequence (Q9NPD5 whole entry): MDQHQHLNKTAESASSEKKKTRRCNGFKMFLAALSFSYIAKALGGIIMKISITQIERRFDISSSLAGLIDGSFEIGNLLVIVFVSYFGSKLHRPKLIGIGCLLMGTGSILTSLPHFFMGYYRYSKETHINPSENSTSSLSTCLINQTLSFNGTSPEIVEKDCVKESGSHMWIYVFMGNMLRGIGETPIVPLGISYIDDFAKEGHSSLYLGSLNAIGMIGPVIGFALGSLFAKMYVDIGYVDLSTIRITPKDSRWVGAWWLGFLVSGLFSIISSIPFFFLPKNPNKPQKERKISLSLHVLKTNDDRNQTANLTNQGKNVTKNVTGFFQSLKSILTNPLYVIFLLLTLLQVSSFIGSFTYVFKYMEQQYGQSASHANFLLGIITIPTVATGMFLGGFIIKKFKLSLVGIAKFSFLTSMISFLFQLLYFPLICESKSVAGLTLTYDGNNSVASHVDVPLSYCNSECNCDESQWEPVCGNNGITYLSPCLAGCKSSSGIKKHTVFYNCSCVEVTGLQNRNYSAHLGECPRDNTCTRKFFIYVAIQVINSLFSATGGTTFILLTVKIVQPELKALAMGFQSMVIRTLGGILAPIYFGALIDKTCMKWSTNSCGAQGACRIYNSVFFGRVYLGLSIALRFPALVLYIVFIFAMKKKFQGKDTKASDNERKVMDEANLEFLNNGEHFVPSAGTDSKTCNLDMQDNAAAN
UGT1A1, sequence (P22309 whole entry): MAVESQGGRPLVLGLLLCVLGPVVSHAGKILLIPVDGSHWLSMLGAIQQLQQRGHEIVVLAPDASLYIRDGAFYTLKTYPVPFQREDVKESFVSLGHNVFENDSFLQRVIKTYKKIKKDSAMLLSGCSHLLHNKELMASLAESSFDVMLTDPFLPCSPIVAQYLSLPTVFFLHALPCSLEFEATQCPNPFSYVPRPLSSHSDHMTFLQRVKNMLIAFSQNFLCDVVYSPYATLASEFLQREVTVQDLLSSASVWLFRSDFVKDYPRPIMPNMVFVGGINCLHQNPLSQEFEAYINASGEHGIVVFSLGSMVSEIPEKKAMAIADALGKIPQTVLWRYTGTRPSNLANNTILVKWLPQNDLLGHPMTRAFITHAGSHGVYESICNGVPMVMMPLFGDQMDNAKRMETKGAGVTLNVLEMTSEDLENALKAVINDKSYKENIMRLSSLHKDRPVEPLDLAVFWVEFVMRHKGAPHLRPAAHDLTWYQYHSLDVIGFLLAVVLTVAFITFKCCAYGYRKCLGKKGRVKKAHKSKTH
Cytochrome P450 2C19, sequence (P33261 whole entry): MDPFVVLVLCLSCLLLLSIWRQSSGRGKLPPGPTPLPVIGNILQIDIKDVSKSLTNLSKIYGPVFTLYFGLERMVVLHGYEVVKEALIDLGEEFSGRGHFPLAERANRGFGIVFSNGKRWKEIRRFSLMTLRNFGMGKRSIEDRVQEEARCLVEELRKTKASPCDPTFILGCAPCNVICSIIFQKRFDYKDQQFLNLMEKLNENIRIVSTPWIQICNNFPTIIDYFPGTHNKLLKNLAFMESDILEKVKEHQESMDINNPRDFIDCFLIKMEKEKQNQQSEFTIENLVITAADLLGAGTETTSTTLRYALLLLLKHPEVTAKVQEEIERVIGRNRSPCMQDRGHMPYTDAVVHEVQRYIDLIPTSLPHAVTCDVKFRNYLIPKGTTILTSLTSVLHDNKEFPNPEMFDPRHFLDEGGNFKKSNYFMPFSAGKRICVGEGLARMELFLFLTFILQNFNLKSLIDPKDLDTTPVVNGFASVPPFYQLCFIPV
Cytochrome P450 2D6, sequence (P10635 whole entry): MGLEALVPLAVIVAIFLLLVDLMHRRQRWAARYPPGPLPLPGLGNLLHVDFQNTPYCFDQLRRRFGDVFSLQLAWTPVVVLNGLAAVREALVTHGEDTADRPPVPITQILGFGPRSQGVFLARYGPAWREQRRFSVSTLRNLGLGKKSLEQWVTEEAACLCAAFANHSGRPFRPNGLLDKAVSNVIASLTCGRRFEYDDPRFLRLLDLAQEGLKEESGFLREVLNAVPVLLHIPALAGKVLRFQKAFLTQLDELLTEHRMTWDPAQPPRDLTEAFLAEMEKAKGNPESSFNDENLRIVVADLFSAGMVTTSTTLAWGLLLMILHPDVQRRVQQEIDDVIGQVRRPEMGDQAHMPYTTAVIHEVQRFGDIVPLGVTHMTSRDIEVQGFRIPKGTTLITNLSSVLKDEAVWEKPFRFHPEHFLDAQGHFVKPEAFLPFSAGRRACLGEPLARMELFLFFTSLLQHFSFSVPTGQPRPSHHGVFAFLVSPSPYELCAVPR
Cytochrome P450 3A4, sequence (P08684 whole entry): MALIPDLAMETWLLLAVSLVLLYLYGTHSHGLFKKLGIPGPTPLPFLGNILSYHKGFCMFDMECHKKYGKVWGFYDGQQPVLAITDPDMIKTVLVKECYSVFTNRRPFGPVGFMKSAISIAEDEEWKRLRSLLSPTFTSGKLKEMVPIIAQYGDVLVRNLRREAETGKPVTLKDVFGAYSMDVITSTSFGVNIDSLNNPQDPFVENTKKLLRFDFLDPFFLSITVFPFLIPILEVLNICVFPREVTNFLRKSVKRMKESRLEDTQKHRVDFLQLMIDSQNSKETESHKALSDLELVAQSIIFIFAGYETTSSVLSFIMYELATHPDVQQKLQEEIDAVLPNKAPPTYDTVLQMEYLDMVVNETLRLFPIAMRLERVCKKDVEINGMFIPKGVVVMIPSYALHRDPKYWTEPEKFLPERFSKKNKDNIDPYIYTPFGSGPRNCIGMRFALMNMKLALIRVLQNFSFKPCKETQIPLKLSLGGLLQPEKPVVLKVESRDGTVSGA

Row | Structure (SMILES) | half-life [1] [h] | IC50 (Cytochrome P450 2B6) [µM] | IC50 (Cytochrome P450 2C9) [µM] | Activity [2] | inhibition at 10 µM (UGT1A1) [%] | Activity [3] | half-life at 1 µM [4] [h] | IC50 (Cytochrome P450 2C19) [µM] | IC50 (Cytochrome P450 1A2) [µM] | half-life [5] [h] | IC50 (Cytochrome P450 2D6) [µM] | half-life [6] [h] | IC50 (Cytochrome P450 3A4) [µM] | Activity [7] | half-life at 1 µM [8] [h] | IC50 [9] [µM] | half-life [10] [h] | Activity [11] | Activity [12] | IC50 (Cytochrome P450 2C8) [µM] | other results
1 | C#CC1(N(COP(=O)([O-])[O-])C(=O)C(=O)c2c(C)c(C(=O)Nc3ccc(F)c(C#N)c3)n(C)c2C)COC1.[Na+].[Na+] | > 4 | > 100 | > 100 | Non-toxic | 11.2 | Non-toxic | > 1 | > 100 | > 100 | > 4 | > 100 | > 4 | > 100 | Non-toxic | > 1 | ~50 | > 4 | Non-toxic | Non-toxic | > 100 | half-life at 1 µM [13]: > 1 h; half-life [14]: > 4 h; IC50 [15]: ~50 µM; Activity [16]: Non-toxic; IC50 [17]: > 300 µM; EC50 (Hepatitis B virus): 0.00145 µM; half-life at 1 µM [18]: > 1 h; half-life at 1 µM [19]: > 1 h
2 | C#CC1(NC(=O)C(=O)c2c(C)c(C(=O)Nc3ccc(F)c(C#N)c3)n(C)c2C)COC1 | > 4 | > 50 | > 50 | Non-toxic | 7.3 | Non-toxic | > 1 | > 50 | > 50 | > 4 | > 50 | > 4 | > 50 | Non-toxic | > 1 | > 11.8 | > 4 | Non-toxic | Non-toxic | 48.6 | half-life at 1 µM [13]: > 1 h; half-life [14]: > 4 h; IC50 [15]: > 11.8 µM; Activity [16]: Non-toxic; IC50 [17]: > 10 µM; EC50 (Hepatitis B virus): 0.00063 µM; EC90 (Hepatitis B virus): 0.00317 µM; half-life at 1 µM [18]: > 1 h; half-life at 1 µM [19]: > 1 h; AUC(0-inf) [20]: 24500 ng·h/mL
